This note sets out measurements from ChEMBL document CHEMBL2146394, “Design and synthesis of pyrrolo[3,2-d]pyrimidine HER2/EGFR dual inhibitors: improvement of the physicochemical and pharmacokinetic profiles for potent in vivo anti-tumor efficacy” (Bioorg Med Chem, 2012).

A short description of data set [1]: Apparent permeability across apical to basolateral side in human Caco2 cells at 10 umol/L. The format is ADME, cell-based. As to conditions: Caco-2. The method, boiled down: (§1)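 Confluent Caco-2 monolayers on collagen-coated polycarbonate Transwell membranes. HBSS with 10 mmol/L HEPES, 15 mmol/L glucose and 1% BSA, pH 7.3–7.5. Compound dosed at 10 µmol/L apically (A→B) or basolaterally (B→A), 37 °C, 5% CO₂. Receivers sampled at 1 and 2 h; LC/MS/MS. Papp from receiver concentration slope; duplicates.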
(In general: Caco-2 cells form a polarised layer with tight junctions and transporters.)

Data set [2] is described as follows: Apparent permeability across basolateral to apical side in human Caco2 cells at 10 umol/L. The format is ADME, cell-based. As to conditions: Caco-2. The method, boiled down: as §1
A short description of data set [3]: Metabolic stability in mouse hepatic microsomes at 1 umol/L after 20 mins. It counts as ADME. As to conditions: liver microsomes, read-out: Stability.
In data set [4] the test system is BT-474. The data set can be described thus: Antitumor activity against human BT474 cells xenografted in BALB/c nu/nu mouse at 100 mg/kg, po bid administered 14 days measured on day 31 relative to control. It counts as functional. The method, boiled down: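 BT-474 xenografts: 1×10⁷ cells in Matrigel implanted subcutaneously into the right flank of female BALB/c nu/nu mice. Estradiol dipropionate 0.25 mg given intramuscularly on days 0 and 7. Tumours of 200–300 mm³ used. Dosing 100 mg/kg orally bid in 0.5% methylcellulose for 14 days. Volume a×b²/2 by calipers. T/C (%) compared at day 31.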

In data set [5] the target is Epidermal growth factor receptor (Homo sapiens, UniProt P00533). Kind of data set: Inhibition of human N-terminal DYKDDDD tagged EGFR cytoplasmic domain amino acid 669 to 1210 expressed in baculovirus after 5 mins by scintillation counter.
The target in data set [6] is Receptor tyrosine-protein kinase erbB-2 (Homo sapiens, UniProt P04626). Kind of data set: Inhibition of human N-terminal DYKDDDD tagged HER2 cytoplasmic domain amino acid 676 to 1255 expressed in baculovirus after 5 mins by scintillation counter. The method, boiled down: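 FLAG-purified HER2 cytoplasmic domain in 50 mmol/L Tris-HCl pH 7.5, 5 mmol/L MnCl₂, 0.01% Tween-20, 2 mmol/L DTT, with poly-Glu-Tyr (4:1) and [γ-³²P]ATP. Compound and enzyme preincubated 5 min at room temperature; reaction started with ATP, 10 min at room temperature. Stopped with 10% TCA, filter-harvested, washed with 3% phosphoric acid, scintillation counted.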

The nature of data set [7]: Metabolic stability in human hepatic microsomes at 1 umol/L after 20 mins. As to conditions: liver microsomes, read-out: Stability. It counts as ADME. A digest of the protocol:
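Human liver microsomes (0.2 mg/mL protein) with 1 µmol/L compound in 50 mmol/L phosphate pH 7.4 plus an NADPH-generating system (glucose-6-phosphate, β-NADP⁺, G6PDH, MgCl₂). Incubated at 37 °C for 0 and 20 min, stopped with acetonitrile, duplicates. Remaining compound measured by HPLC with photodiode array detection.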
On the technique in general: Liver microsomes are a subcellular fraction often used to study metabolism.

Data set [8] relates to BT-474. Kind of data set: Growth inhibition of HER2 over-expressing human BT474 cells after 5 days. The format is functional. As to conditions: BT-474, 120 h. A digest of the protocol: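 BT-474 cells kept in RPMI 1640 with 10% heat-inactivated FBS. Seeded at 3×10⁴ cells/well and allowed to attach overnight. Treated continuously with compound for 5 days. Live cells counted with a particle analyzer; GI₅₀ derived.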

The nature of data set [9]: Antitumor activity against human 4-1ST cells xenografted in F344/N jcl-rnu rat at 25 mg/kg, po bid administered 14 days measured on day 31 relative to control. It counts as functional. A digest of the protocol:
(§2)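 4-1ST human gastric tumour tissue from donor animals minced and implanted subcutaneously in nude mice or nude rats. Tumours of 200–300 mm³ used. Compounds in 0.5% (w/v) methylcellulose given orally twice daily at 10 mL/kg for 14 days; control got vehicle. Doses expressed as salt-free. Caliper volume (a×b²/2) measured blind 2–3 times weekly. T/C (%) versus control; five mice or eight rats per group.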
(In xenograft studies the graft and the host belong to different species.)

A short description of data set [10]: Antitumor activity against human 4-1ST cells xenografted in BALB/c nu/nu mouse at 50 mg/kg, po bid administered 14 days measured on day 31 relative to control. The format is functional. A digest of the protocol:
as §2

A short description of data set [11]: Antitumor activity against human 4-1ST cells xenografted in F344/N jcl-rnu rat at 12.5 mg/kg, po bid administered 14 days measured on day 31 relative to control. The format is functional. The method, boiled down:
as §2

A short description of data set [12]: Antitumor activity against human 4-1ST cells xenografted in BALB/c nu/nu mouse at 100 mg/kg, po bid administered 14 days measured on day 31 relative to control. The format is functional. The method, boiled down: as §2

SMILES strings stand for the structures.

Sequence of Epidermal growth factor receptor (P00533 whole entry, the tested form may be a part): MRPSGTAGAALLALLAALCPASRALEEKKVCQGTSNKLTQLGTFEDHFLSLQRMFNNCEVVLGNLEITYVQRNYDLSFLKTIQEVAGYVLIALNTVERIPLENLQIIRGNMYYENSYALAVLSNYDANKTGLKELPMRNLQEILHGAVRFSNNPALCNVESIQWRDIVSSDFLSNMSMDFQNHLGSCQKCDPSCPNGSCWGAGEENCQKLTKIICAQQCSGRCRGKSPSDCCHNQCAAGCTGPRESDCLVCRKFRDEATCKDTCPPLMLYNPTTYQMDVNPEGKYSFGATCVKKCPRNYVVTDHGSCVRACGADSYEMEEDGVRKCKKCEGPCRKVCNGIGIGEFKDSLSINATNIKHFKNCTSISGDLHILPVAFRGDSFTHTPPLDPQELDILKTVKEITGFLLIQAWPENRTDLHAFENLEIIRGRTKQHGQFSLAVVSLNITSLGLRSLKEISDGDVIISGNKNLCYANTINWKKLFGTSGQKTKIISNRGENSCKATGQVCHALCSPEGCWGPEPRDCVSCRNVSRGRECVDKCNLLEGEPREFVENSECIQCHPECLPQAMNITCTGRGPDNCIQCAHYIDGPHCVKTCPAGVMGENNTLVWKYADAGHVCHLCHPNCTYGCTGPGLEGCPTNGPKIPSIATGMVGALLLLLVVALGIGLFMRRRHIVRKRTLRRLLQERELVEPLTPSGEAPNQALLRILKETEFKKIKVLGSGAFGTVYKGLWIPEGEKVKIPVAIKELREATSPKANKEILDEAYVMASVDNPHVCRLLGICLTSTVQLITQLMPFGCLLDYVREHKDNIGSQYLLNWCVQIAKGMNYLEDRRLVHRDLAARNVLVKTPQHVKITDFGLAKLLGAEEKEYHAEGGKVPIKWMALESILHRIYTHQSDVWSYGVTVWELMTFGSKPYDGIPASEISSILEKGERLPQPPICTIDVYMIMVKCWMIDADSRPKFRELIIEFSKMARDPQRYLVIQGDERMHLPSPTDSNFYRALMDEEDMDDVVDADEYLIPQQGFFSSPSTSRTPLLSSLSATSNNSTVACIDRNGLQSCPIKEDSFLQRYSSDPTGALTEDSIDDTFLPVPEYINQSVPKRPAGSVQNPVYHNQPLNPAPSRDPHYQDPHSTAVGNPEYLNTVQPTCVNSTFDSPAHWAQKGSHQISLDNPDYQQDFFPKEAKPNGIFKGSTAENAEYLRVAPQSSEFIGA
Sequence of Receptor tyrosine-protein kinase erbB-2 (P04626 whole entry, the tested form may be a part): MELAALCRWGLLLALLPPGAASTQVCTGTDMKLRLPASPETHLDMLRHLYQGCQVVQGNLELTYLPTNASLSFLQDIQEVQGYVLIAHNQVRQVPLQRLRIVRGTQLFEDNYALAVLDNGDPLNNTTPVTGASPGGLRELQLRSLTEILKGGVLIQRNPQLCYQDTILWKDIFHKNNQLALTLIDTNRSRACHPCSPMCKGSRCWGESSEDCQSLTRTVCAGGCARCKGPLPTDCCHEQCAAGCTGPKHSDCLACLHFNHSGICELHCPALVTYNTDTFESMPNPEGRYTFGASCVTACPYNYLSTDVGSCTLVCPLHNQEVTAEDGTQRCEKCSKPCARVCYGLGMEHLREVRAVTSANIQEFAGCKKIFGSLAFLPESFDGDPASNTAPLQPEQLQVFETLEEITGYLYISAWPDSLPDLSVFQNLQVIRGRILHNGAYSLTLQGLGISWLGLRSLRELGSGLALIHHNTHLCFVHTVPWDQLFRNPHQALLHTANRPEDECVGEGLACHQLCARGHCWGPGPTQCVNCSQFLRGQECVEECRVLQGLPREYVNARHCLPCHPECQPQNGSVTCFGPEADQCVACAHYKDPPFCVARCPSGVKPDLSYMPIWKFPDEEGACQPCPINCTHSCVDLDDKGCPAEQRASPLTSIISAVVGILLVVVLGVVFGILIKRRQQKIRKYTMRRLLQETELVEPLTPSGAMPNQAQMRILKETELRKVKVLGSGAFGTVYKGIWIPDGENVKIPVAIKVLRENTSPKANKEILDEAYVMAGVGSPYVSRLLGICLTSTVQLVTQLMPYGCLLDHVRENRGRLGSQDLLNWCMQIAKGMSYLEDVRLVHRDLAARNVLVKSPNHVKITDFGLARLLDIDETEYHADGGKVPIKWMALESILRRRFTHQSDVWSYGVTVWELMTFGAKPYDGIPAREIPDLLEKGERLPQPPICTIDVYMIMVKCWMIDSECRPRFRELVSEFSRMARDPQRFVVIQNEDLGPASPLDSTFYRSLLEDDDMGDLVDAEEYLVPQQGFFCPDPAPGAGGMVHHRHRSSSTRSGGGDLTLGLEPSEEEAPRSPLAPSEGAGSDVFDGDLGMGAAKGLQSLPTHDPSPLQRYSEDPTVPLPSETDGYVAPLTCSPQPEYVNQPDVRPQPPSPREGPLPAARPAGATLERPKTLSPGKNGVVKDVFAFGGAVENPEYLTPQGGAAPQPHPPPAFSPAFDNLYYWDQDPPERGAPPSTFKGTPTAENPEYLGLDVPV

Usually Papp A→B stands for how fast a substance crosses the layer from the apical side. The term Papp B→A denotes how fast a substance crosses the layer from the basolateral side. Broadly, the IC50 is the concentration that inhibits the measured activity by half. A word on the GI50: it is the concentration giving 50% growth inhibition. A lower GI50 goes with greater sensitivity of the cells. Consider `CC(C)(C(=O)NCCn1ccc2ncnc(Nc3ccc(Oc4cccc(C(F)(F)F)c4)c(Cl)c3)c21)S(C)(=O)=O`, for which the Papp A→B at 10 µM in [1] was found to be 28.7 nm/s. Further, the Papp B→A at 10 µM in data set [2] was 42.6 nm/s. Moreover, the microsomal CLint at 1 µM in [3] is 23 µL/min/mg; in data set [7], 38 µL/min/mg. For the same compound, in data set [4], the T/C worked out at 43%. The IC50 in [5] turned out to be 0.047 µM; in data set [6] it was 0.017 µM. In data set [8], the GI50 worked out at 0.055 µM.
`CC(C)(C)S(=O)(=O)CC(=O)NCCn1ccc2ncnc(Nc3ccc(Oc4cccc(C(F)(F)F)c4)c(Cl)c3)c21`: the microsomal CLint at 1 µM in data set [3] was determined as 31 µL/min/mg; in [7], 45 µL/min/mg. The IC50 in data set [5] turned out to be 0.056 µM; in data set [6], 0.014 µM. The GI50 in data set [8] was found to be 0.036 µM.
As for `CC(C)(O)CC(=O)NCCn1ccc2ncnc(Nc3ccc(Oc4cccc(C(F)(F)F)c4)c(Cl)c3)c21` [TAK-285], the apical-to-basolateral permeability (Papp A→B) at 10 µM in data set [1] was 50.5 nm/s. In addition, the T/C is recorded as -12% in data set [9]; 29% in data set [4]; 44% in data set [10]; 14% in data set [11]; 11% in [12]. Besides, the Papp B→A at 10 µM in data set [2] turned out to be 68.7 nm/s.
Consider `CC(C(=O)NCCn1ccc2ncnc(Nc3ccc(Oc4cccc(C(F)(F)F)c4)c(Cl)c3)c21)S(C)(=O)=O` (configuration not stated), for which the microsomal CLint at 1 µM in [3] was found to be 33 µL/min/mg; in [7] it was 30 µL/min/mg. Besides, the results for the IC50 in [5] and in data set [6] were 0.018 µM and 0.0071 µM, respectively. Further, the GI50 in data set [8] was found to be 0.034 µM.
For the compound `CC(C)(C(=O)NCCn1ccc2ncnc(Nc3ccc(Oc4cccc(Cl)c4)c(Cl)c3)c21)S(C)(=O)=O`, the Papp A→B at 10 µM in data set [1] turned out to be 28.5 nm/s. In addition, the Papp B→A at 10 µM in [2] turned out to be 76.9 nm/s. In addition, the T/C in data set [4] is given as 24%. For the same compound, the microsomal CLint at 1 µM in data set [7] was 21 µL/min/mg. The GI50 in data set [8] came to 0.056 µM.
As to `CS(=O)(=O)CC(=O)NCCn1ccc2ncnc(Nc3ccc(Oc4cccc(C(F)(F)F)c4)c(Cl)c3)c21`, the Papp A→B at 10 µM in [1] came to 5.2 nm/s. Moreover, the Papp B→A at 10 µM in data set [2] turned out to be 82.9 nm/s. For the same compound, the values for the microsomal CLint at 1 µM in data set [3] and in data set [7] were 11 µL/min/mg and 18 µL/min/mg, respectively. The T/C in data set [4] was determined as 80%. Also, the IC50 turned out to be 0.015 µM in [5] and 0.0063 µM in [6]. Moreover, in data set [8], it took 0.0052 µM to inhibit growth by half (GI50).
Turning to `CCS(=O)(=O)CC(=O)NCCn1ccc2ncnc(Nc3ccc(Oc4cccc(C(F)(F)F)c4)c(Cl)c3)c21`, the microsomal CLint at 1 µM worked out at 22 µL/min/mg in data set [3] and 26 µL/min/mg in data set [7]. Also, the IC50 in data set [5] was 0.031 µM; in [6], 0.0085 µM. This compound yielded a GI50 in [8] of 0.036 µM.
`CS(=O)(=O)CC(=O)NCCn1ccc2ncnc(Nc3ccc(Oc4cccc(Cl)c4)c(Cl)c3)c21`: the Papp A→B at 10 µM in data set [1] came out at 6.7 nm/s. Moreover, in data set [2], the Papp B→A at 10 µM is 67.9 nm/s. Also, the IC50 in [5] was found to be 0.0067 µM; in data set [6], 0.0029 µM. In addition, in data set [7], the microsomal CLint at 1 µM came out at 11 µL/min/mg. The same compound gave a GI50 in data set [8] of 0.0039 µM.
Take `CC(C(=O)NCCn1ccc2ncnc(Nc3ccc(Oc4cccc(Cl)c4)c(Cl)c3)c21)S(C)(=O)=O` (configuration not stated): the 50% inhibitory concentration (IC50) was found to be 0.0098 µM in data set [5] and 0.0041 µM in data set [6]. Also, in [7], the microsomal CLint at 1 µM was found to be 4 µL/min/mg. The GI50 in data set [8] came out at 0.032 µM.
`CC(C)S(=O)(=O)CC(=O)NCCn1ccc2ncnc(Nc3ccc(Oc4cccc(C(F)(F)F)c4)c(Cl)c3)c21`: the microsomal CLint at 1 µM came to 35 µL/min/mg in data set [3] and 42 µL/min/mg in [7]. The compound also registered an IC50 in data set [6] of 0.011 µM. The GI50 in data set [8] was determined as 0.048 µM.
